The EternaBench riboswitch data

Test system: MS2 coat protein
Experiment: apparent Kd, MS2 coat protein; higher = weaker binding; RNA-MaP array; FMN 200 µM where present
Procedure, shortened: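 On Illumina sequencing-chip clusters, designs were transcribed by stalled E. coli RNA polymerase and titrated with SNAP-549-labelled MS2 coat protein (0.7 or 1.5 nM, doubling to 3 µM), without and then with constant ligand, in 100 mM Tris-HCl pH 7.5, 80 mM KCl, 4 mM MgCl2, BSA, DTT, yeast tRNA and Tween-20. Apparent Kd is the median of filtered per-cluster curve fits to green signal normalised to red-channel RNA signal and control-cluster median Fmax.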

[1] = designed as: OFF switch for flavin mononucleotide, no ligand
[2] = ligand present: flavin mononucleotide, designed as: OFF switch for flavin mononucleotide
[3] = designed as: ON switch for flavin mononucleotide, no ligand
[4] = ligand present: flavin mononucleotide, designed as: ON switch for flavin mononucleotide

Sequence	apparent Kd [1] [nM]	apparent Kd [2] [nM]	apparent Kd [3] [nM]	apparent Kd [4] [nM]
GGGCUCGGAGGAUAUACAAUGGGCUCGGGAAAUCGGGUCUUACAUGAGGAUCACCCAUGUAGAAGGUCGGGUCU	22.2	47.1		
GAGAAGUGAGGAUAUGCUGCUCGUCACUUGCGUGAUGAGUAGCAGAAGGCACAUGAGGAUCACCCAUGUAAAGG	133	244		
AUACUCAUGUAAGGAUAUGCAGCCGAAACGGCUGCAGAAGGUACUAUAAUACAUGAGGAUCACCCAUGUCGAAAUAAAAUAGUU			201	47.9
CUCAGCUCGUCAGGAUAUACGUCACUGCUUCGGCAGUGUGGUAAGAUCACAUGAGGAUCACCCAUGUAGAAGGGACGAGCUGAU	11.7	248		
CGUUUAUUUAUUGGAUUAUAUUAUGAGGAUAUCAAUAUUUAUUACAUGAGGAUCACCCAUGUUAAUGAGAAGGCAUAAUUAACG			9.99	6.68
GUGCAUACGUGAGGAUAUGUAUUAGCUCGUGGUACAGAAGGCAUGUCUGAUGACAUGAGGAUCACCCAUGUUGGCACAGUGCGC			48.2	27.6
UUCAUGUUAGGAUAUUCCGCCACAGAGAAAGUCUGUGGAAUGAAGAAGGGACAUGAGGAUCACCCAUGUUCCAA	15.1	15.9		
GGAUUACAUGAGGAUCACCCAUGUGAGGAUAUCGAUGUCCUGUGUGGAGUGCGGGACUCGAGAAGGCACUUGGA	43.8	219		
GUCGUGUGAGGAUAUGGAUAGUAGCAGUGGCGGUCGGCGACCUAGAAGGCACAUGAGGAUCACCCAUGUAAGAG	40.6	37.8		
GCCCGAACCACAGGAUAUCCCAAUGUUUUACAGGGAGAAGGGUGAGAGUAUGACAUGAGGAUCACCCAUGUUGUUCGGGUGGAA			709	227
UAGUAUCAACGAGGAUAUAAUAUGUUCAAUUUUUUAUAUUGUUUACAUGAGGAUCACCCAUGUUAUUAGAAGGCGUAUGGGAUU			61.8	47.7
AAUGGGCAGCAGAAGGCAUGUCAUAAGACAUGAGGAUCACCCAUGUAGUUAAGGCGAAAGCCGCAUGAGGAUAUGCUGCCCUAA			66	6.71
GUGUAGUCAGGAUAUACAUAGGAAGAUAAUAUAAUAUAAGUACAUGAGGAUCACCCAUGUAGAAGGGACAGUGU	38.5	53.8		
AGUAGUUUAACAUGAGGAUCACCCAUGUAUCUAUCUGUAACCUAGGAUAUGGACGUUGUAUUUAACCAGAAGGAGGAUCGUUUA			28.5	17
GGUACUCAAAGAGUACCAAUACGAACAUGAGGAUCACCCAUGUAGGAUAUGCUAUGCAAAGCAUAGCAGAAGGACAUGUGCCUU	41.7	276		
GGGUACAUCGGAGGAUAUCAUGCAAAUACAUGAGGAUCACCCAUGUCGAUGGAGACAUCGGAGAUUGAGAAGGCCGAUGUACCG			21.9	5.5
GUACUGUAGUGAGGAUAUACGAGUGCGAUAGCACGGCGAUCCAAUUAUACAUGAGGAUCACCCAUGUAGAAGGCACUUCAGUAC	9.04	41		
GUAUGAGCGAUAGGAUAUACUGAGAUUGAAUGGGUAGAAGGAUCACUUGUGAGGAAGACAUGAGGAUCACCCAUGUCACGGGCC			92.8	119
UCGACGAAAGUCGAACGAUGUAGCAGAAGGACAUGAGGAUCACCCAUGUCAGCUGUAACAGCCAUGUAGGAUAUGCUACAUCGC	4.27	5.7		
AAGUAGAUCCGAGGAUAUACAAUCCGGAAACGGUACAUGAGGAUCACCCAUGUAGAAGGCGGAUCUACAGGUACUAAAGUACCA	6.5	8.32		
AUUACCAGAGGAUAUGCGAGGGUGUACCUCCCACAGCGAACACAUGAGGAUCACCCAUGUAGAAGGCUGAACAU	38.9	33		
GCACUGGAUGUAGGAUAUCAGGACGAUAAGUCCUGAGAAGGACAUGAGGAUCACCCAUGUAAAACUCAACCAGUGCAUAAUAUA	14.5	18.5		
CUGCGGUAGGAGAAGGACGGCGGGUUCUUUUCAUACAUGAGGAUCACCCAUGUAGGAUAUCCUACCUCAGGCGGCCUACUACAG	7.68	10.9		
CAACCGUUGCAGAAGGUUAAAUAUAUCAACUUAUGGACAACAUGAGGAUCACCCAUGUUUUUGUUGAAGGAUAUGCAAGGGUUG	5.89	5.71		
GCAGUAAAUAAAUGCACAUGAGGAUCACCCAUGUGGGAGGCACAGGAUAUCGUAUCAUAGUAGUACGAGAAGGGUGAUAAUCUC			370	64.2
GUGCGGUAGGAGAAGGACGGAGGCUUCUUUUCAUACAUGAGGAUCACCCAUGUAGGAUAUCCUACCUCACGCGGCCUACUACUG	8.36	7.7		
UUUCCGCGAGGAUAUGCGGGCUGUGCUUUUCAUUUCUUACCACAUGAGGAUCACCCAUGUAGAAGGUGCUUCUU	154	136		
CCUCUACAUGAGGAUCACCCAUGUGAGGAUAUGCGAGGCGCGCUCGAUGAGCACGCCGGUAGAAGGCAUGUGGU	23.8	51.6		

Sequence	apparent Kd [1] [nM]	apparent Kd [2] [nM]	apparent Kd [3] [nM]	apparent Kd [4] [nM]
GGUAAAGGCAGCCUCUACCCUGCACAUGAGGAUCACCCAUGUAAGGAUAUCGCCGCGGUAAUGGUCGAGAAGGUAUAUCGGGUU	15.9	46.5		
CUUUUGUGAGGAUAUCAGUAUUAAAAAAAUAAAAUUACUACUGAGAAGGCACAUGAGGAUCACCCAUGUUCCUC	32.7	168		
GGGUACAUCGGAGGAUAUCAUGUAAAUACAUGAGGAUCACCCAUGUCGAUGGACACAUCGGAGAUUGAGAAGGCCGAUGUACCG			14.5	5.27
GAGAAGGGAGGAUAUGCUGCUCGUCACUUGCGUGAUGAGUAGCAGAAGGCACAUGAGGAUCACCCAUGUAAAGG	84.2	29.4		
UUCAUCAAUGAAGGAUAUCUAUGUCCAACAUGAGGAUCACCCAUGUUGAGGAUCACCUAUGUGUAGGAGAAGGUUAAUAUAACU			7.98	6.38
AAAAAGUGAGGAUAUACGCUGUGGAGUAGACACAACCAGACGUAGAAGGCACAUGAGGAUCACCCAUGUCCAAA	24.9	51.9		
GGAUAGGACAGAGGAUAUACGAGCUAGAGAUACUAGCAAAAUUUCCUCACAUGAGGAUCACCCAUGUAGAAGGCUGUCCUAUCG	17.5	536		
AAAAUCUAUUGAGGAUAUUCAAACACUACAUACGGAGAAGGCAAACAAUCAUGAGGACAUGAGGAUCACCCAUGUUGUGACCAU			25.5	19.4
UCAUUGUCAGGAUAUCUUAAUAACGGUUCACUGUUUUAUUUGGAGAAGGGACAUGAGGAUCACCCAUGUUCCUG	18.3	20.8		
AUUUUGUGAGGAUAUGUGGCUUCGAUCGUGAAAACGAGGCUACAGAAGGCACAUGAGGAUCACCCAUGUUCCUA	20.5	169		
AUCUCACAUGAGGAUCACCCAUGUUAGGAUAUUGUUUCUUGAUGAUUACAUCAAGCGAUAAGAAGGGACAGACU	25.6	27.4		
CUGGUUGUCGUAGGAUAUGUAGGAUAUUCCUACAUGAGGAUCACCCAUGUUCGCAUGGAAGAAAGACAGAAGGACGAUGACCAU			1190	52.2
UAGGGCGAGUUAUGUACAAGAUACAUGAGGAUCACCCAUGUGUAGGAUAUGACCCUCAUCGCUGGUCAGAAGGGCACGAGAAUC	234	314		
AAUGAGCAGUAGAAGGCAUGUCUACGGACAUGAGGAUCACCCAUGUUGUGAAUCCGAAAGGAGCAUGAGGAUAUACUGCUCUAA			70.7	14.7
GUUGGGUUUUUUUUUGGACGUUCAACAUGAGGAUCACCCAUGUAGGAUAUCGUUUGUUUUUUUUACGAGAAGGGCGUAUUUUUU	9.65	8.01		
AUACAUGAGGAUCACCCAUGUUACUGGGUCUAUAUAGAACGUAGAAGGAUGUUUAUACACAUAACAUAGGAUAUACAAUAUUGU		30.9		
GAAUUCGCAUGAGGAUAUGCACUCAUUUCAUGUGCAGAAGGUAUUUCAUUAGACAUGAGGAUCACCCAUGUAUUGGUCACUAAC			21.5	16.6
CGUGUUAACGAAGGAUAUGGAUACAUGAGGAUCACCCAUGUAUAUUUUGUGAUCUUGUUUAAGAUCCAGAAGGUCGUAUACACG	33.8	84.7		
CCGGCUGCUGUGAGGAUAUGCCUGUGGGUGCGUGGGUAGAAGGCACAUGAGGAUCACCCAUGUCCUGCGGCUCC	877	311		
GGGCCCGGAGGAUAUACAUGAGGAUCACCCAUGUACUCGGGCUCUAUUGGGCUCGGGUGUAGAAGGCCGGGCCC	13.7	14.1		
CGAUAUAUGAAGGGCGAACGCGCACAUGAGGAUCACCCAUGUAGAAGGCGAUCCGCAACGCGGAUCGAGGAUAUAUAGUAUACA	37	33.8		
GACAUGAGGAUCACCCAUGUCCAUGCAAGAGUAGUUGAGACCAGAAGGACCGUGCGGAAUGCAGGGUAGGAUAUGGAGCCCUCA			36.8	9.38
AUUAUACAUGAGGAUCACCCAUGUAAUUAAUUAAUUAAGAUCUAGGAUAUCAGCUCGUUUAGAGCUGAGAAGGAGAUCACAUGU			30.1	18.8
GUUUUGAUAGGAUAUACAUGAGGAUCACCCAUGUCCCACCGGUUACCUAUGACCAUAUGUAGAAGGAUCGUUUG	51.7	78.9		
CUAUGCCGAAUAGGAUAUUCGAUCAAAAGGAUAGAAGAAGGGUUACAUGAGGAUCACCCAUGUAUGCACAUGAGGAUCCCUUAG	279	316		
GGAUGAGCAAUAGGAUAUGCUGGGAUUGAAUGGGUAGAAGGAUUUCUAGUGGUAAAGACAUGAGGAUCACCCAUGUCGCGGCCC			45.7	45.2
GGAUAGGACAGAGGAUAUACGUGCUAGAGAUACUAGCAAAAUUUCAUCACAUGAGGAUCACCCAUGUAGAAGGCUGUCCUAUCG	4.81	8.63		
